Experimental data taken from ChEMBL document CHEMBL1138494, “Human glucagon receptor antagonists with thiazole cores. A novel series with superior pharmacokinetic properties” (J Med Chem, 2009).
The source made the active and inactive calls. The rule behind the calls is not given here.

Legend:
[1] = Oral bioavailability in fasted Sprague-Dawley rat at 3.04 mg/kg by HTLC-MS/MS analysis; format: ADME, organism-based; conditions: in vivo
Summary of the method: (§1)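 Separate intravenous and peroral dosing arms per compound, with plasma concentration followed against time. Oral bioavailability (F_po) is reported per compound together with the intravenous half-life and clearance. The dose used for each arm is listed per compound.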

[2] = Binding affinity to glucagon receptor in rabbit liver membrane by membrane filter assay; format: cell membranes, Oryctolagus cuniculus
[3] = Cmax in fasted Sprague-Dawley rat at 1.62 mg/kg, iv and 3.04 mg/kg, po; format: ADME, organism-based; conditions: in vivo
Summary of the method: (§2)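 Rats were dosed intravenously and perorally in separate arms, and plasma concentration-time profiles were obtained. Half-life was taken from the iv arm. Clearance, oral bioavailability, Cmax and Tmax were derived from the profiles.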

[4] = biological target: T1, Glucagon receptor (Homo sapiens, UniProt P47871); assay: Binding affinity to human recombinant glucagon receptor expressed in BHK cells by membrane filter assay; format: cell-based
T1 sequence (P47871 whole entry): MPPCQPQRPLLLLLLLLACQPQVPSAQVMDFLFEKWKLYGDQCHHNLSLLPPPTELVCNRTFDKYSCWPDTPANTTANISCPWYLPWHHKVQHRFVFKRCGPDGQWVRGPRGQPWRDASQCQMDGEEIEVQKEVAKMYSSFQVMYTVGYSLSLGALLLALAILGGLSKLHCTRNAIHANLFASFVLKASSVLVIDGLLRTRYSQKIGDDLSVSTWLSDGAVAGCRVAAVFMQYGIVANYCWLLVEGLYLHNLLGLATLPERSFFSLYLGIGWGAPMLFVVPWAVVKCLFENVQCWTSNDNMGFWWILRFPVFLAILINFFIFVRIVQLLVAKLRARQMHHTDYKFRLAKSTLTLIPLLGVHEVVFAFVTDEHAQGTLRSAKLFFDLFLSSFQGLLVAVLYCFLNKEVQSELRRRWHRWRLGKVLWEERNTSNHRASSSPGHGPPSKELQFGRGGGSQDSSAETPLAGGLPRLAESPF

[5] = tested on: Rhesus monkey; assay: Antihyperglycemic activity against glucagon-stimulated glycaemia in iv dosed hyperglucagonaemia/hyperglycaemia monkey model assessed as decrease in plasma glucose level preincubated for 5 mins before glucagon challenge measured after 30 mins; format: functional, organism-based; conditions: Macaca mulatta
Summary of the method: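 Anesthetized monkeys challenged with exogenous glucagon received compound intravenously. Plasma glucose was followed over time to gauge blockade of glucagon-stimulated glycaemia.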

[6] = Clearance in fasted Beagle dog at 0.25 mg/kg, iv and 0.5 mg/kg, po; format: ADME, organism-based, Canis lupus familiaris; conditions: in vivo
Summary of the method: (§3)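 Dogs were dosed at 0.25 mg/kg iv and 0.5 mg/kg po, and plasma concentration was followed over time. Half-life came from the iv arm; clearance, Cmax and Tmax were also derived.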

[7] = biological target: T1, Glucagon receptor; assay: Displacement of [125I]porcine glucagon from human recombinant glucagon receptor expressed in BHK cells by scintillation proximity assay; format: cell-based
[8] = Half life in monkey at 0.3 to 3 mg/kg, iv; format: ADME, organism-based, Macaca mulatta; parameters: dose 0.3-3 mg/kg, route intravenous; conditions: rhesus monkey, in vivo
Summary of the method: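 In the anesthetized glucagon-challenged monkey study, compound was given intravenously. Blood samples were assayed for compound, and plasma concentration-time profiles yielded the half-life.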

[9] = Oral bioavailability in fasted Beagle dog at 0.5 mg/kg; format: ADME, organism-based, Canis lupus familiaris; conditions: in vivo; summary of the method: as §1
[10] = biological target: Glucagon receptor (Mus musculus, UniProt Q61606); assay: Binding affinity to glucagon receptor in mouse liver membrane by membrane filter assay; format: cell membranes
Glucagon receptor (Mus musculus, UniProt Q61606), sequence (Q61606 whole entry): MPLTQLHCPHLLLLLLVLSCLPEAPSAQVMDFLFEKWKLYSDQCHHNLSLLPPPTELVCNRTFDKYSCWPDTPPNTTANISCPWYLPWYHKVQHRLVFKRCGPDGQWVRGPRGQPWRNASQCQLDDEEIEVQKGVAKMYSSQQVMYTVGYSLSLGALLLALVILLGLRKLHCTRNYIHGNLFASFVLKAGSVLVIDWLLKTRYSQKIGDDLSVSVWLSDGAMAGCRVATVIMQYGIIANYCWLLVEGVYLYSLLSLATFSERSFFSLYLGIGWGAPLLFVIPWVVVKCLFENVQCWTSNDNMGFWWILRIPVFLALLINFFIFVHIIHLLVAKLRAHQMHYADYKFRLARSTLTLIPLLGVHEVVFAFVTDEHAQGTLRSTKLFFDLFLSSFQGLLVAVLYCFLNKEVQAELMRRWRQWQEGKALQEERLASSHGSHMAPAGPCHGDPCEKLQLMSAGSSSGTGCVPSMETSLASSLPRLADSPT

[11] = Cmax in fasted Beagle dog at 0.25 mg/kg, iv and 0.5 mg/kg, po; format: ADME, organism-based, Canis lupus familiaris; conditions: in vivo; summary of the method: as §3
[12] = Tmax in fasted Sprague-Dawley rat at 1.62 mg/kg, iv and 3.04 mg/kg, po; format: ADME, organism-based; conditions: in vivo
Summary of the method: (§4)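 Plasma concentration–time profiles were recorded after separate intravenous and peroral dosing at the per-compound doses listed. T_max is reported in min alongside C_max (ng/mL), intravenous half-life and clearance ((mL/min)/kg).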

[13] = Binding affinity to glucagon receptor in pig liver membrane by membrane filter assay; format: cell membranes, Sus scrofa
[14] = Tmax in fasted Beagle dog at 0.25 mg/kg, iv and 0.5 mg/kg, po; format: ADME, organism-based, Canis lupus familiaris; conditions: in vivo; summary of the method: as §4
[15] = species: Homo sapiens; assay: Selectivity for human recombinant glucagon receptor over human GLP1R
[16] = species: Homo sapiens; assay: Selectivity ratio of IC50 for human recombinant glucagon receptor to IC50 for human recombinant GIPR
Summary of the method: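 Competition binding of compounds to recombinant human glucagon and GIP receptors on BHK cell membranes, run in parallel as a scintillation proximity assay and, for selected compounds, as a membrane filtration assay.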

[17] = tested on: Hepatocyte; assay: Inhibition of glucagon-stimulated glucose production in human primary hepatocytes preincubated for 10 mins before glucagon addition by NADH-linked hexokinase assay; format: functional, cell-based
Summary of the method: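 Cultured primary human hepatocytes were preincubated with compound for 10 min, then glycogenolysis was induced with 5 nM glucagon for 60 min. Glucose in the medium was measured against basal glycogenolysis. Albumin was present in the assay medium. IC50 was calculated from four experiments, mean ± SEM.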

[18] = Binding affinity to glucagon receptor in dog liver membrane by membrane filter assay; format: cell membranes, Canis lupus familiaris
[19] = Half life in fasted Sprague-Dawley rat plasma at 1.62 mg/kg, iv by HTLC-MS/MS analysis; format: ADME, organism-based; parameters: dose 1.62 mg/kg, route intravenous; summary of the method: as §2
[20] = Binding affinity to glucagon receptor in monkey liver membrane by membrane filter assay; format: cell membranes, Macaca mulatta
[21] = Half life in fasted Beagle dog at 0.25 mg/kg, iv; format: ADME, organism-based, Canis lupus familiaris; parameters: dose 0.25 mg/kg, route intravenous; conditions: in vivo; summary of the method: as §3
[22] = biological target: Glucagon receptor (Rattus norvegicus, UniProt P30082); assay: Binding affinity to glucagon receptor in rat liver membrane by membrane filter assay; format: cell membranes
Glucagon receptor (Rattus norvegicus, UniProt P30082), sequence (P30082 whole entry): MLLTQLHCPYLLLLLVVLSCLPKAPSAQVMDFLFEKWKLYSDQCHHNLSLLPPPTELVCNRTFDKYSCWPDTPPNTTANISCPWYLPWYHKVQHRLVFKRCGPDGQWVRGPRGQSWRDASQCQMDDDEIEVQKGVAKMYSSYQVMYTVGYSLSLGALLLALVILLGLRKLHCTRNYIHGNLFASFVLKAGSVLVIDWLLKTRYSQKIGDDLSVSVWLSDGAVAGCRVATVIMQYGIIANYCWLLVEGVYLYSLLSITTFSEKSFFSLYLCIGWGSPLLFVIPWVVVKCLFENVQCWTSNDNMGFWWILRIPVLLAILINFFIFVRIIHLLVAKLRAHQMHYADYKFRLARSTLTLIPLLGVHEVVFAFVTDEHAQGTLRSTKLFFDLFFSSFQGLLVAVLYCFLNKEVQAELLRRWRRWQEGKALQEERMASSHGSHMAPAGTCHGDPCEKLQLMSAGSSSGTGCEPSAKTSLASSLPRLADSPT

[23] = biological target: T2, Gastric inhibitory polypeptide receptor (Homo sapiens, UniProt P48546); assay: Binding affinity to human recombinant GIPR expressed in BHK cells by membrane filter assay; format: cell-based
T2 sequence (P48546 whole entry): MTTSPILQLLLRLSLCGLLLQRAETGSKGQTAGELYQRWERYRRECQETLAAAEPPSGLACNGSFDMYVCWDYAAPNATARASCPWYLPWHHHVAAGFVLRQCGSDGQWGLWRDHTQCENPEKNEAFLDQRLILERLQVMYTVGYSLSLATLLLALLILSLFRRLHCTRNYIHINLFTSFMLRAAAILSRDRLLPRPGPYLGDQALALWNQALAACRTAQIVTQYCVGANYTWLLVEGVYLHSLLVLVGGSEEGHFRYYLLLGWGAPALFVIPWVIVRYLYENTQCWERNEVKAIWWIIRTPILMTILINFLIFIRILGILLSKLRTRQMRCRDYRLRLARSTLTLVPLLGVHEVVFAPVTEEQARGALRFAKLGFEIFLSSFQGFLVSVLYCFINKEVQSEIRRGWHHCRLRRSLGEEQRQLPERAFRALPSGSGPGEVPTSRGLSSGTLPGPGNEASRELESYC

[24] = tested on: Hepatocyte; assay: Inhibition of glucagon-stimulated glucose production in rat primary hepatocytes; format: functional, cell-based
[25] = biological target: T2, Gastric inhibitory polypeptide receptor; assay: Displacement of [125I]porcine GIP from human recombinant GIPR receptor expressed in BHK cells by scintillation proximity assay; format: cell-based
[26] = Clearance in fasted Sprague-Dawley rat at 1.62 mg/kg, iv and 3.04 mg/kg, po by HTLC-MS/MS analysis; format: ADME, organism-based; conditions: in vivo; summary of the method: as §2
[27] = Cmax in fasted Sprague-Dawley rat at 1.58 mg/kg, iv and 3.16 mg/kg, po; format: ADME, organism-based; conditions: in vivo; summary of the method: as §2
[28] = Clearance in fasted Sprague-Dawley rat at 1.58 mg/kg, iv and 3.16 mg/kg, po; format: ADME, organism-based; conditions: in vivo; summary of the method: as §2
[29] = Oral bioavailability in fasted Sprague-Dawley rat at 3.16 mg/kg by HTLC-MS/MS analysis; format: ADME, organism-based; conditions: in vivo; summary of the method: as §1
[30] = Tmax in fasted Sprague-Dawley rat at 1.58 mg/kg, iv and 3.16 mg/kg, po; format: ADME, organism-based; conditions: in vivo; summary of the method: as §4
[31] = Half life in fasted Sprague-Dawley rat plasma at 1.58 mg/kg, iv by HTLC-MS/MS analysis; format: ADME, organism-based; parameters: dose 1.58 mg/kg, route intravenous; summary of the method: as §2
[32] = Tmax in fasted Sprague-Dawley rat at 1.9 mg/kg, iv and 3.9 mg/kg, po by HTLC-MS/MS analysis; format: ADME, organism-based; conditions: in vivo; summary of the method: as §4
[33] = Half life in fasted Sprague-Dawley rat plasma at 1.9 mg/kg, iv by HTLC-MS/MS analysis; format: ADME, organism-based; parameters: dose 1.9 mg/kg, route intravenous; summary of the method: as §2
[34] = Oral bioavailability in fasted Sprague-Dawley rat at 3.9 mg/kg by HTLC-MS/MS analysis; format: ADME, organism-based; conditions: in vivo; summary of the method: as §1
[35] = Clearance in fasted Sprague-Dawley rat at 1.9 mg/kg, iv and 3.9 mg/kg, po by HTLC-MS/MS analysis; format: ADME, organism-based; conditions: in vivo; summary of the method: as §2
[36] = Cmax in fasted Sprague-Dawley rat at 1.9 mg/kg, iv and 3.9 mg/kg, po by HTLC-MS/MS analysis; format: ADME, organism-based; conditions: in vivo; summary of the method: as §2
[37] = Cmax in fasted Sprague-Dawley rat at 1.49 mg/kg, iv and 3.19 mg/kg, po; format: ADME, organism-based; conditions: in vivo; summary of the method: as §2
[38] = Half life in fasted Sprague-Dawley rat plasma at 1.49 mg/kg, iv by HTLC-MS/MS analysis; format: ADME, organism-based; parameters: dose 1.49 mg/kg, route intravenous; summary of the method: as §2
[39] = Oral bioavailability in fasted Sprague-Dawley rat at 3.19 mg/kg by HTLC-MS/MS analysis; format: ADME, organism-based; conditions: in vivo; summary of the method: as §1
[40] = Tmax in fasted Sprague-Dawley rat at 1.49 mg/kg, iv and 3.19 mg/kg, po; format: ADME, organism-based; conditions: in vivo; summary of the method: as §4
[41] = Clearance in fasted Sprague-Dawley rat at 1.49 mg/kg, iv and 3.19 mg/kg, po; format: ADME, organism-based; conditions: in vivo; summary of the method: as §2

Row | SMILES | IC50 [4] [nM] | clearance [6] [mL/min/kg] | IC50 [7] [nM] | bioavailability [9] [%] | IC50 [10] [nM] | Cmax [11] [ng/mL] | IC50 [13] [nM] | Tmax [14] [h] | fold change (FC) [15] | fold change (FC) [16] | IC50 [17] [nM] | IC50 [18] [nM] | IC50 [20] [nM] | half-life [21] [h] | IC50 [22] [nM] | IC50 [23] [nM] | inhibition [24] | IC50 [25] [nM] | also measured
1 | O=C(O)CCNC(=O)c1ccc(CN(c2ccc(C(F)(F)F)cc2)c2nc(-c3ccc(Cl)cc3)cs2)cc1 | 93 | 2.23 | 92 | 141 | 648 | 1250 | 7000 | 1.5 | > 50 | 5 | 6700 | 155 | 114 | 1.73 | 2700 | 1100 | inactive | 990 | bioavailability [1]: 58%; IC50 [2]: 1600 nM; Cmax [3]: 2100 ng/mL; Activity [5]: Dose-dependent effect; half-life [8]: 5.23 h; Tmax [12]: 1.42 h; half-life [19]: 3.8 h; clearance [26]: 1 mL/min/kg
2 | O=C(O)CCNC(=O)c1ccc(CC(c2ccc(Cl)cc2)c2nc(-c3ccc(C(F)(F)F)cc3)cs2)cc1 (centres undefined) | 38 | – | 96 | – | – | – | – | – | > 50 | 5 | – | – | – | – | – | 211 | – | 381 | Cmax [27]: 117 ng/mL; clearance [28]: 28 mL/min/kg; bioavailability [29]: 52%; Tmax [30]: 0.5 h; half-life [31]: 0.4 h
3 | O=C(O)CCNC(=O)c1ccc(CN(c2ccc(C3=CCCCC3)cc2)c2nc(-c3ccc(C(F)(F)F)cc3)cs2)cc1 | – | – | 48 | – | – | – | – | – | > 50 | 5 | – | – | – | – | – | – | – | 368 | Tmax [32]: 0.5 h; half-life [33]: 0.583 h; bioavailability [34]: 3%; clearance [35]: 44 mL/min/kg; Cmax [36]: 36 ng/mL
4 | O=C(O)CCNC(=O)c1ccc(CN(c2ccc(OC(F)(F)F)cc2)c2nc(-c3ccc(C(F)(F)F)cc3)cs2)cc1 | 51 | 0.78 | 92 | 55 | 552 | 1000 | 5300 | 1.47 | > 50 | 5 | 3600 | 96 | 72 | 3.92 | 2000 | 480 | inactive | 833 | Cmax [37]: 638 ng/mL; half-life [38]: 7.57 h; bioavailability [39]: 29%; Tmax [40]: > 6 h; clearance [41]: 2 mL/min/kg
